Assays:
DU-145 = test: Cytotoxicity against human DU145 cells assessed as cell growth at 10 uM after 48 hrs by SRB assay relative to control; format: functional; settings: DU-145, 48 h, read-out: Activity
Outline: (§1)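 First-stage NCI-60 screen by the NCI Developmental Therapeutics Program. Each compound was tested once at a single concentration of 10 μM against the 60-cell-line panel. Growth percentage was reported for each cell line.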

UACC-62 = test: Cytotoxicity against human UACC62 cells assessed as cell growth at 10 uM after 48 hrs by SRB assay relative to control; format: functional; settings: UACC-62, 48 h, read-out: Activity
Outline: (§2)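 NCI-60 one-dose screen run by NCI DTP: each cell line exposed to a single 10 µM dose, and percentage growth recorded against untreated growth.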

UACC-257 = test: Cytotoxicity against human UACC257 cells assessed as cell growth at 10 uM after 48 hrs by SRB assay relative to control; format: functional; settings: UACC-257, 48 h, read-out: Activity; outline: as §2
Malme-3M = test: Cytotoxicity against human MALME-3M cells assessed as cell growth at 10 uM after 48 hrs by SRB assay relative to control; format: functional; settings: read-out: Activity; outline: as §1
SNB-75 = test: Cytotoxicity against human SNB75 cells assessed as cell growth at 10 uM after 48 hrs by SRB assay relative to control; format: functional; settings: SNB-75, 48 h, read-out: Activity; outline: as §2
MOLT-4 = test: Cytotoxicity against human MOLT4 cells assessed as cell growth at 10 uM after 48 hrs by SRB assay relative to control; format: functional; settings: MOLT-4, 48 h, read-out: Activity
Outline: (§3)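 First-stage NCI DTP one-dose screen against the 60 human tumour cell line panel. Compounds were tested at a single 10 μM level, and results are given as growth percentage.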

COLO 205 = test: Cytotoxicity against human COLO205 cells assessed as cell growth at 10 uM after 48 hrs by SRB assay relative to control; format: functional; settings: COLO 205, 48 h, read-out: Activity; outline: as §1
SK-MEL-5 = test: Cytotoxicity against human SK-MEL-5 cells assessed as cell growth at 10 uM after 48 hrs by SRB assay relative to control; format: functional; settings: SK-MEL-5, 48 h, read-out: Activity; outline: as §3
MCF7 = test: Cytotoxicity against human MCF7 cells assessed as cell growth at 10 uM after 48 hrs by SRB assay relative to control; format: functional; settings: MCF7, 48 h, read-out: Activity; outline: as §1
CAKI-1 = test: Cytotoxicity against human Caki1 cells assessed as cell growth at 10 uM after 48 hrs by SRB assay relative to control; format: functional; settings: CAKI-1, 48 h, read-out: Activity; outline: as §1
HCT-116 = test: Cytotoxicity against human HCT116 cells assessed as cell growth at 10 uM after 48 hrs by SRB assay relative to control; format: functional; settings: HCT-116, 48 h, read-out: Activity; outline: as §1
[1] = Cytotoxicity against human Hs578T cells assessed as cell growth at 10 uM after 48 hrs by SRB assay relative to control; format: functional; settings: Hs-578T, read-out: Activity; outline: as §1
TK-10 = test: Cytotoxicity against human TK10 cells assessed as cell growth at 10 uM after 48 hrs by SRB assay relative to control; format: functional; settings: TK-10, 48 h, read-out: Activity; outline: as §2
NCI-H460 = test: Cytotoxicity against human NCI-H460 cells assessed as cell growth at 10 uM after 48 hrs by SRB assay relative to control; format: functional; settings: NCI-H460, 48 h, read-out: Activity; outline: as §3
IGROV-1 = test: Cytotoxicity against human IGROV1 cells assessed as cell growth at 10 uM after 48 hrs by SRB assay relative to control; format: functional; settings: IGROV-1, 48 h, read-out: Activity; outline: as §1
HCC 2998 = test: Cytotoxicity against human HCC2998 cells assessed as cell growth at 10 uM after 48 hrs by SRB assay relative to control; format: functional; settings: HCC 2998, 48 h, read-out: Activity; outline: as §1
PC-3 = test: Cytotoxicity against human PC3 cells after 48 hrs by SRB assay; format: functional, cell-based; settings: PC-3, 48 h
Outline: (§4)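 Second-stage NCI-60 panel run by the NCI Developmental Therapeutics Program, covering nine tumour subpanels. Five concentrations were tested: 0.01, 0.1, 1, 10 and 100 μM. Percentage growth at each level was plotted against log10 drug concentration. GI50, TGI and LC50 were read from these dose-response curves. Subpanel MID values were divided into the full-panel MID to give selectivity ratios.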

UO-31 = test: Cytotoxicity against human UO31 cells assessed as cell growth at 10 uM after 48 hrs by SRB assay relative to control; format: functional; settings: UO-31, 48 h, read-out: Activity; outline: as §2
LOX IMVI = test: Cytotoxicity against human LOXIMVI cells assessed as cell growth at 10 uM after 48 hrs by SRB assay relative to control; format: functional; settings: read-out: Activity; outline: as §1
SF-539 = test: Cytotoxicity against human SF539 cells assessed as cell growth at 10 uM after 48 hrs by SRB assay relative to control; format: functional; settings: SF-539, 48 h, read-out: Activity; outline: as §3
MDA-MB-468 = test: Cytotoxicity against human MDA-MB-468 cells assessed as cell growth at 10 uM after 48 hrs by SRB assay relative to control; format: functional; settings: MDA-MB-468, 48 h, read-out: Activity; outline: as §3
OVCAR-4 = test: Cytotoxicity against human OVCAR4 cells assessed as cell growth at 10 uM after 48 hrs by SRB assay relative to control; format: functional; settings: OVCAR-4, 48 h, read-out: Activity; outline: as §3
NCI-H322M = test: Cytotoxicity against human NCI-H322M cells assessed as cell growth at 10 uM after 48 hrs by SRB assay relative to control; format: functional; settings: read-out: Activity; outline: as §3
T47D = test: Cytotoxicity against human T47D cells assessed as cell growth at 10 uM after 48 hrs by SRB assay relative to control; format: functional; settings: read-out: Activity; outline: as §2
[2] = Cytotoxicity against human EKVX cells assessed as cell growth at 10 uM after 48 hrs by SRB assay relative to control; format: functional; settings: read-out: Activity; outline: as §1
CCRF-CEM = test: Cytotoxicity against human CCRF-CEM cells assessed as cell growth at 10 uM after 48 hrs by SRB assay relative to control; format: functional; settings: read-out: Activity; outline: as §1
NCI-H23 = test: Cytotoxicity against human NCI-H23 cells assessed as cell growth at 10 uM after 48 hrs by SRB assay relative to control; format: functional; settings: NCI-H23, 48 h, read-out: Activity; outline: as §3
SR = test: Cytotoxicity against human SR cells assessed as cell growth at 10 uM after 48 hrs by SRB assay relative to control; format: functional; settings: read-out: Activity; outline: as §2
HOP-92 = test: Cytotoxicity against human HOP92 cells assessed as cell growth at 10 uM after 48 hrs by SRB assay relative to control; format: functional; settings: HOP-92, 48 h, read-out: Activity; outline: as §1
BT-549 = test: Cytotoxicity against human BT549 cells assessed as cell growth at 10 uM after 48 hrs by SRB assay relative to control; format: functional; settings: BT-549, 48 h, read-out: Activity; outline: as §1
OVCAR-5 = test: Cytotoxicity against human OVCAR5 cells after 48 hrs by SRB assay; format: functional; settings: OVCAR-5, 48 h; outline: as §4
NCI-H522 = test: Cytotoxicity against human NCI-H522 cells assessed as cell growth at 10 uM after 48 hrs by SRB assay relative to control; format: functional; settings: NCI-H522, 48 h, read-out: Activity; outline: as §3

What does the source list for O=C1c2ccccc2C(=O)c2c1ccc1nsnc21?
growth at 10 µM (DU-145): 40.8%; growth at 10 µM (UACC-62): -82.3%; growth at 10 µM (UACC-257): -83.1%; growth at 10 µM (Malme-3M): -71.6%; growth at 10 µM (SNB-75): 79%; growth at 10 µM (MOLT-4): -40.1%; growth at 10 µM (COLO 205): 112%; growth at 10 µM (SK-MEL-5): 8.52%; growth at 10 µM (MCF7): -50.7%; growth at 10 µM (CAKI-1): 1.97%; growth at 10 µM (HCT-116): -50%; growth at 10 µM [1]: 7.4%; growth at 10 µM (TK-10): 97%; growth at 10 µM (NCI-H460): 77.4%; growth at 10 µM (IGROV-1): -88.3%; growth at 10 µM (HCC 2998): -0.74%; IC50 (PC-3): 2.5 µM; growth at 10 µM (UO-31): -79.3%; growth at 10 µM (LOX IMVI): -50.6%; growth at 10 µM (SF-539): -47.1%; growth at 10 µM (MDA-MB-468): -73.2%; growth at 10 µM (OVCAR-4): -94.4%; growth at 10 µM (NCI-H322M): 126%; growth at 10 µM (T47D): -45.5%; growth at 10 µM [2]: 103%; growth at 10 µM (CCRF-CEM): -30.8%; growth at 10 µM (NCI-H23): 16.1%; growth at 10 µM (SR): 4.96%

What does the source list for O=C1c2ccccc2C(=O)c2c1cc(Sc1ccc(F)cc1F)c1nsnc21?
growth at 10 µM (DU-145): 41.3%; growth at 10 µM (HOP-92): -18.4%; growth at 10 µM (UACC-62): 53.3%; growth at 10 µM (UACC-257): 43.9%; growth at 10 µM (Malme-3M): 39.5%; growth at 10 µM (SNB-75): 42.9%; growth at 10 µM (MOLT-4): -41.6%; growth at 10 µM (COLO 205): 104%; growth at 10 µM (SK-MEL-5): 48.5%; growth at 10 µM (MCF7): 6.58%; growth at 10 µM (CAKI-1): 24%; growth at 10 µM (HCT-116): -63.1%; growth at 10 µM (BT-549): 66.4%; growth at 10 µM [1]: 50.1%; growth at 10 µM (TK-10): 112%; growth at 10 µM (NCI-H460): 83.6%; growth at 10 µM (HCC 2998): 107%; IC50 (PC-3): 14.8 µM; growth at 10 µM (UO-31): 70.3%; growth at 10 µM (LOX IMVI): -42%; growth at 10 µM (SF-539): 58.8%; GI50 (OVCAR-5): 8.18 µM; LC50 (OVCAR-5): 63.3 µM; TGI (OVCAR-5): 24 µM; growth at 10 µM (MDA-MB-468): -87%; growth at 10 µM (NCI-H522): 61.1%; growth at 10 µM (T47D): -28.6%; growth at 10 µM [2]: 98.1%; growth at 10 µM (NCI-H23): 9.53%; growth at 10 µM (SR): 0.2%

Reference: ChEMBL document CHEMBL3621107, “Ring fusion strategy for synthesis and lead optimization of sulfur-substituted anthra[1,2-c][1,2,5]thiadiazole-6,11-dione derivatives as promising scaffold of antitumor agents” (Eur J Med Chem, 2015)
